Activity calls are given as the source filed them. No cut-off for these calls is given here.
Legend:
[1] = biological target: T1, Histone-arginine methyltransferase CARM1 (Homo sapiens, UniProt Q86X55); assay: Inhibition of CARM1 (unknown origin)
T1 sequence (Q86X55 whole entry): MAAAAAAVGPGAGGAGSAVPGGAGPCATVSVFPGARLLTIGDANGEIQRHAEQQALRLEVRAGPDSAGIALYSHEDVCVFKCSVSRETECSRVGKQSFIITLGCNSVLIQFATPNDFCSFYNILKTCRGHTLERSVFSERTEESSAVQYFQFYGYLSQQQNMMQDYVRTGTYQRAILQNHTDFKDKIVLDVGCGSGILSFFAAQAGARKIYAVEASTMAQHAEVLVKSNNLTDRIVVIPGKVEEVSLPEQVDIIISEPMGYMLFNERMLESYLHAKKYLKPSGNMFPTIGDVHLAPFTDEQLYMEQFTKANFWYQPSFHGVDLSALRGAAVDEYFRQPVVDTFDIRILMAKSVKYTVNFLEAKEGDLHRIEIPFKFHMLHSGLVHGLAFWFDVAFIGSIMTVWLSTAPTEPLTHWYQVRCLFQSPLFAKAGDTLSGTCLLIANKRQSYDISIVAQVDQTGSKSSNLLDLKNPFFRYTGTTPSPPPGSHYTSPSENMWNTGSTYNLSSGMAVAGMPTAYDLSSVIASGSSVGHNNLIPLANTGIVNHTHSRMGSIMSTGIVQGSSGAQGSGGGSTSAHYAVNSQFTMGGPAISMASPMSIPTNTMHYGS
In short: (§1)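 Radiometric methyltransfer assay. Enzyme transfers a tritiated methyl from ³H-SAM onto a biotin-labelled peptide substrate, with unlabelled SAM added when needed. The methylated peptide is captured in FlashPlate wells and counted by scintillation. IC50 comes from titrating compound under balanced conditions, with both peptide substrate and SAM at their Km concentrations.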

[2] = biological target: Protein arginine N-methyltransferase 5 (Homo sapiens, UniProt O14744); assay: Inhibition of PRMT5 (unknown origin); in short: as §1
Protein arginine N-methyltransferase 5, sequence (O14744 whole entry): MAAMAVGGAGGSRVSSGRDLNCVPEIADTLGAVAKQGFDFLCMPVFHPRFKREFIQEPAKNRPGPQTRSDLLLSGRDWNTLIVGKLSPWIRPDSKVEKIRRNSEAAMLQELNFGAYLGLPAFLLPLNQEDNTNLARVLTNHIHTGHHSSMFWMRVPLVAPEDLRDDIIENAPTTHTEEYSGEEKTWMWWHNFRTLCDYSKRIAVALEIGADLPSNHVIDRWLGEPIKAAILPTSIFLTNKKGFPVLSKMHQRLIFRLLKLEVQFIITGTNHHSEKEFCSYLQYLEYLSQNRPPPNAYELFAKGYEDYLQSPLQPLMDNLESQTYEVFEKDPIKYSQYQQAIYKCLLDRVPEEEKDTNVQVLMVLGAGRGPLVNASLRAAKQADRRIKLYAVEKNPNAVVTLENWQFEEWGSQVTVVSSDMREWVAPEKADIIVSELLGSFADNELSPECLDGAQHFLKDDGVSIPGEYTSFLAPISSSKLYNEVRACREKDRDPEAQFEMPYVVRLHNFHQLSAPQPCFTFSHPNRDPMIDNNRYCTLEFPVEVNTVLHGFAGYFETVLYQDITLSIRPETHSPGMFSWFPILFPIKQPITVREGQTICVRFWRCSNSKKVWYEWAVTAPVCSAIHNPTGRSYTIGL

[3] = biological target: T2, Histone-arginine methyltransferase CARM1 (Homo sapiens) (UniProt Q86X55); assay: Noncompetitive inhibition of CARM1 (unknown origin) at varying levels of peptide substrate and cofactor 3H-SAM by scintillation proximity assay
T2 sequence (whole entry): T1 sequence (Q86X55 whole entry)

| SMILES | IC50 [1] | IC50 [2] | inhibition [3] |
| --- | --- | --- | --- |
| CNCCN1CCC(NCc2cccc(F)c2)CC1 | 223 nM | – | – |
| CNCCN1CCC(NCc2cccc(Br)c2)CC1 | 94 nM | > 50000 nM | Active |
| CNCCN1CCC(NCc2cccc(Cl)c2)CC1 | 157 nM | – | – |
| CNCCN1CC(OCc2cccc(OC(F)(F)F)c2)C1 | 144 nM | – | – |
| CNCCN1CCC(NCc2ccccc2)CC1 | 471 nM | > 50000 nM | – |
| CNCCN1CCC(NCc2cccc(-c3ccccc3)c2)CC1 | 330 nM | – | – |

Continued, in another order:

| IC50 [1] | SMILES | IC50 [2] | inhibition [3] |
| --- | --- | --- | --- |
| 94 nM | CNCCN1CC(NCc2cccc(C(F)(F)F)c2)C1 | – | – |
| 90 nM | CNCCN1CC(NCc2cccc(OC(F)(F)F)c2)C1 | – | – |
| 130 nM | CNCCN1CC(NCc2cccc(F)c2)C1 | – | – |
| 302 nM | CNCCN1CCC(NCc2cccc(C(F)(F)F)c2)CC1 | – | – |
| 342 nM | CNCCN1CCC(NCc2cccc(OC(F)(F)F)c2)CC1 | – | – |
| 67 nM | CNCCN1CC(NCc2cccc(Br)c2)C1 | – | – |
| 50 nM | CNCCN1CC(NCc2cccc(Cl)c2)C1 | – | – |

Source: ChEMBL document CHEMBL3994567, “Design and synthesis of selective, small molecule inhibitors of coactivator-associated arginine methyltransferase 1 (CARM1)” (Medchemcomm, 2016)
